CAL PDZ FP-1: untagged CAL PDZ binding inhibitors, primary screen, biochemical, fluorescence polarization, HTS; 300,000 compounds, 0.92% hits; purified CAL PDZ, TMR-peptide fluorescence polarization, 1 h; inhibition, % at 24.9 µM; AID 602252, 2012; Golgi-associated PDZ and coiled-coil motif-containing protein (Homo sapiens), Q9HD26;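 active means mean inhibition of at least 30% with at least half of replicates also reaching 30%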
miR122 inh: miR-122 Renilla sensor signal increase in Huh7, primary screen, miR-122 inhibitor project, cell-based, single point, plate reader; Huh7 miR-122 Renilla luciferase sensor, 48 h; neutral wells = 0, positive control = 100; activation (reporter increase), % at 12.5 µM; 340,000 compounds, 0.3% hits; AID 602342, 2012;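 active means mean replicate activation score at least 90 and every replicate individually at or above 90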;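 further: higher luciferase means less miR-122 activity so hits act as miR-122 inhibitors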
ARNT-TACC3 inh: disruptors of ARNT/TACC3 protein interaction, primary screen, biochemical, AlphaScreen, single concentration; inhibition, % at 9.99 µM; 390,000 compounds, 0.66% hits; AlphaScreen His-ARNT PAS-B/GST-TACC3 binding, luminescence; TACC3 fragment carries E629A point mutation; AID 623870, 2012;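 active means mean inhibition of replicates at least 50% and at least half of replicates each reaching 50%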
CFTR F508del cor: F508del CFTR correction, initial screen, CFBE line, single point; CFBE cells, YFP halide quenching; stimulated with forskolin plus potentiator P3; % fluorescence drop versus neutral controls; activity (quench increase), % at 7.58 µM; 350,000 compounds, 0.36% hits; AID 720511, 2013;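 active means mean added fluorescence quench of at least 8% versus neutral control, with both replicates also reaching 8%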;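 further: cells transiently co-express mutant CFTR-F508del with the halide-sensitive YFP; corrector assay measuring rescue of mutant channel to the surface after 24 h compound exposure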
PGC1a acetyl inh: inhibitors of PGC1a acetylation signal, primary screen, cell-based, U2OS, AlphaScreen, inhibitor mode. AlphaScreen anti-acetyl-lysine; with virally co-expressed GCN5 acetyltransferase. inhibition, % at 15.6 µM. 350,000 compounds, 0.17% hits. AID 651687, 2012;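 active means every replicate shows inhibition of at least 40%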
CAL PDZ FP-2: CAL PDZ peptide-binding inhibitors, primary screen, biochemical, fluorescence polarization, Cer-tagged CAL PDZ, HTS. 330,000 compounds, 0.02% hits. AID 504414, 2011. purified CAL PDZ, TMR-peptide fluorescence polarization, 1 h. inhibition, % at 20 µM. Golgi-associated PDZ and coiled-coil motif-containing protein (Homo sapiens), Q9HD26;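 active means highest replicate inhibition of at least 40%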
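Material: tagged CAL PDZ protein CerCALP, purified; buffer or medium: sodium phosphate/NaCl buffer pH 7.4 with TCEP, IgG, Thesit; also added: fluorescent TMR peptide probe; schedule: 1 h incubation at room temperature before polarization reading; technique: fluorescence polarization from S- and P-plane intensities, G-factor corrected; control set: unlabelled peptide and DMSO controls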
Of the large screens only hits and unclear results are named; the others gave an inactive call. Sampled rows, rich in hits. Any-hit rate of the full collection: about 1.7%.

COc1cc(/C=C2\SC(=Nc3ccc(Cl)c(C(=O)O)c3)NC2=O)c(Br)c(Br)c1O	CFTR F508del cor 29
CC(=O)c1cccc(-n2nnnc2SCC(=O)NNC(=O)C(C)C)c1	PGC1a acetyl inh 85 (no result: CAL PDZ FP-1)
C=CCOC(=O)[C@@H]1[C@H]2C(=O)O[C@H](c3ccccc3)[C@H](c3ccccc3)N2[C@H](c2ccc(OCCOC(=O)[C@@H]3C[C@@H]4C(=O)N[C@@H](Cc5ccccc5)C(=O)N4[C@@H]3c3ccc(O)cc3)cc2)[C@@]12C(=O)Nc1ccc(I)cc12	none (no result: CAL PDZ FP-1, miR122 inh, PGC1a acetyl inh, CAL PDZ FP-2)
CCCCCCNC(=O)O[C@@]12CN(S(=O)(=O)c3ccc(C)cc3)C[C@]1(O)Cn1c(=O)n(CCCCCC)c(=O)n1C2	PGC1a acetyl inh 68.9 (no result: CAL PDZ FP-1, ARNT-TACC3 inh, CAL PDZ FP-2)
C[C@@H]1CN([C@@H](C)CO)C(=O)c2cc(NS(=O)(=O)c3cccs3)ccc2O[C@@H](C)CCCCO[C@@H]1CN(C)Cc1ccncc1	none (no result: CAL PDZ FP-1, CAL PDZ FP-2)
CCCCN(C(=O)c1cc(S(=O)(=O)N2CCCCC2)ccc1Cl)c1c(N)n(CC(C)C)c(=O)[nH]c1=O	CFTR F508del cor 10 (no result: ARNT-TACC3 inh)
O=C(NCc1cccnc1)c1cc(C2CCCCN2C(=O)CCCc2ccccc2)on1 (stereo not given)	CFTR F508del cor 12 (no result: CAL PDZ FP-1, ARNT-TACC3 inh, CAL PDZ FP-2)
COc1cc(SC)ccc1C(=O)N1CCN(Cc2ccc3c(c2)OCO3)CC1	CAL PDZ FP-1 46
O=C(NN=C1c2ccccc2-c2ccccc21)c1ccccc1Br	PGC1a acetyl inh 66.1 (no result: miR122 inh)
COc1ccc(NC(=O)Nc2nnc(C(C)(C)C)s2)cc1	CAL PDZ FP-1 46.7 (no result: miR122 inh, PGC1a acetyl inh)
CCCn1nnc(NC(=O)c2ccc3c(c2)OCO3)n1	CAL PDZ FP-1 103 (no result: miR122 inh, CFTR F508del cor)
C[C@H](CO)N1C[C@H](C)[C@H](CN(C)Cc2cccnc2)Oc2ncc(C3=CCCCC3)cc2C1=O	none (no result: CAL PDZ FP-1, CAL PDZ FP-2)
COc1ccc(NC(=O)COC(=O)CNS(=O)(=O)c2ccccc2)cc1OC	CFTR F508del cor 14 (no result: CAL PDZ FP-1, miR122 inh, PGC1a acetyl inh)
O=C(C[C@H]1CC[C@@H]2[C@H](COC[C@@H](O)CN2C(=O)Nc2ccc3c(c2)OCO3)O1)N1CCN(c2ccccc2)CC1	none (no result: CAL PDZ FP-1, CAL PDZ FP-2)
C[C@@H]1CN([C@H](C)CO)C(=O)c2cc(NC(=O)CCN3CCOCC3)ccc2O[C@H]1CN(C)Cc1ccc2c(c1)OCO2	none (no result: CAL PDZ FP-1, CAL PDZ FP-2)
Cc1cc(Nc2ccc(F)cc2)n2nc(C)nc2n1	none (no result: ARNT-TACC3 inh)
COc1ccccc1N1CN(S(=O)(=O)c2ccc(C)cc2)c2nc3ccccc3nc21	CAL PDZ FP-1 110
Cc1ccc(NS(=O)(=O)c2c(C(=O)N3CCOCC3)c(C)n(C)c2C)cc1	none
CC(C)NC(=O)N(C)C[C@@H]1Oc2ncc(C#CC3CCCCC3)cc2C(=O)N([C@@H](C)CO)C[C@@H]1C	none (no result: CAL PDZ FP-1, ARNT-TACC3 inh, CAL PDZ FP-2)
O=C1c2ccccc2C(=O)N1COc1ccc(S(=O)(=O)N2CCOCC2)cc1[N+](=O)[O-]	CAL PDZ FP-1 50 (no result: ARNT-TACC3 inh, PGC1a acetyl inh)
Cc1ccc(S(=O)(=O)c2cccc(S(=O)(=O)N3CCCC3)c2)cc1S(=O)(=O)N1CCCC1	miR122 inh 110 (no result: CFTR F508del cor)
O=C(Nc1nnc(C2CC2)o1)c1ccc(S(=O)(=O)N2CCCc3ccccc32)cc1	ARNT-TACC3 inh 48 (no result: CAL PDZ FP-1)
Cc1ccc(-c2nn3c(C)nnc3c3ccccc23)cc1S(=O)(=O)NCCN1CCOCC1	miR122 inh 198 (no result: CAL PDZ FP-1, CFTR F508del cor)
COCC(=O)Nc1ccc(S(=O)(=O)NCCc2ccccc2)cc1	miR122 inh 118 (no result: CAL PDZ FP-1, CFTR F508del cor, PGC1a acetyl inh)
C[C@H](CO)N1C[C@H](C)[C@@H](CN(C)Cc2ccc(Oc3ccccc3)cc2)Oc2ccc(NC(=O)Nc3ccc(C(F)(F)F)cc3)cc2CC1=O	none (no result: CAL PDZ FP-1, CAL PDZ FP-2)
O=C(Nc1ccc(S(=O)(=O)NCCc2ccccc2)cc1)c1ccc(Br)o1	miR122 inh 201 (no result: CFTR F508del cor)
CSCCC(NC(=O)c1ccco1)C(=O)NCCc1ccc(Cl)cc1 (stereo not given)	CAL PDZ FP-1 100
C[C@H](CO)N1C[C@H](C)[C@H](CN(C)Cc2ccc(-c3ccccc3)cc2)Oc2ccc(NC(=O)NC3CCCCC3)cc2C1=O	none (no result: CAL PDZ FP-1, CAL PDZ FP-2)
Cc1ccc(NC(=O)C2CC2c2ccccc2)c([N+](=O)[O-])c1 (stereo not given)	ARNT-TACC3 inh 46 (no result: CAL PDZ FP-1)
O=C(C[C@@H]1CC[C@H]2[C@@H](COC[C@H](O)CN2Cc2cccc(F)c2)O1)NCc1ccncc1	none (no result: CAL PDZ FP-1, CAL PDZ FP-2)
COc1ccc(N2CCN(C(=O)c3csc4ccccc34)CC2)cc1	miR122 inh 162 (no result: CAL PDZ FP-1, CFTR F508del cor, PGC1a acetyl inh)
